# Measurements from ChEMBL document CHEMBL3425429.
# The source made the active and inactive calls. The calls are words filed in the database; no cut-off is given here.
# Experiments:
# [1] = molecular target: Proto-oncogene tyrosine-protein kinase Src (Homo sapiens, UniProt P12931)
# HepG2 = test: cells; settings: Homo sapiens, HepG2, 72 h
# MDA-MB-231 [2] = test: cells; settings: Homo sapiens, MDA-MB-231, 72 h
# MDA-MB-231 [3] = test: Antitumor activity against human MDA-MB-231 cells xenografted in SCID mouse assessed as tumor growth inhibition at 10 mg/kg/week, iv administered for 18 days measured every 3 days during compound dosing; assay type: functional, organism-based
# Procedure, shortened: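 SCID mice (5–6 weeks) given subcutaneous injections of 5 ×10^6 MDA-MB-231 cells; at 150–200 mm3 tumors, randomized into 6 groups of 6; oral daily dosing (vehicle 25% PEG400 + 5% DMSO in sterile water), paclitaxel 10 mg/kg/week by tail vein; tumors measured every 3 days, volume = ab²/2; side effects monitored daily.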
# MDA-MB-231 [4] = test: Potency index, ratio of dasatinib IC50 to compound IC50 for human MDA-MB-231 cells; assay type: functional
# MDA-MB-231 [5] = test: Potency index, ratio of ponatinib IC50 to compound IC50 for human MDA-MB-231 cells; assay type: functional
# MDA-MB-231 [6] = test: Induction of apoptosis in human MDA-MB-231 cells assessed as early apoptotic cells at 0.3 uM after 48 hrs by annexin V-FITC/propidium iodide staining-based flow cytometric analysis (reference value: […]); assay type: functional
# MDA-MB-231 [7] = test: Induction of apoptosis in human MDA-MB-231 cells assessed as late apoptotic cells at 0.3 uM after 48 hrs by annexin V-FITC/propidium iodide staining-based flow cytometric analysis (reference value: 4.25%); assay type: functional
# MDA-MB-231 [8] = test: Induction of apoptosis in human MDA-MB-231 cells assessed as viable cells at 0.3 uM after 48 hrs by annexin V-FITC/propidium iodide staining-based flow cytometric analysis (reference value: 94.4%); assay type: functional; settings: MDA-MB-231, 48 h, read-out: Activity
# MDA-MB-231 [9] = test: Cell cycle arrest in human MDA-MB-231 cells assessed as accumulation at G0/G1 phase at 0.3 uM after 24 to 48 hrs by flow cytometric analysis; assay type: functional, cell-based
# MDA-MB-231 [10] = test: Antimigratory activity against human MDA-MB-231 cells at 0.03 to 0.3 uM after 20 hrs by wound healing assay; assay type: functional, cell-based
# Procedure, shortened: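 MDA-MB-231 monolayers grown to confluence, scratched with a sterile pipet tip, rinsed with saline, then kept in DMEM containing vehicle or compound; wound images taken after 20 h and analysed.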
# MDA-MB-231 [11] = test: Antiinvasive activity against human MDA-MB-231 cells at 0.1 uM after 24 hrs by transwell assay; assay type: functional, cell-based
# MDA-MB-231 [12] = test: Inhibition of ERK phosphorylation in human MDA-MB-231 cells at 0.001 to 1 uM after 20 hrs by Western blot analysis; assay type: cell-based
# Procedure, shortened: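 MDA-MB-231 cells exposed to a concentration series for 20 h at 37 °C, then washed in ice-cold saline and lysed in RIPA buffer with protease cocktail. Lysates were cleared at 12 000 rpm for 10 min at 4 °C and protein measured by Bradford. Equal protein was run on SDS-PAGE, transferred to PVDF and immunoblotted for phospho-proteins.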
# MDA-MB-231 [13] = test: Effect on AKT phosphorylation in human MDA-MB-231 cells at 0.001 to 1 uM after 20 hrs by Western blot analysis; assay type: cell-based
# Procedure, shortened: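 MDA-MB-231 cells exposed to a concentration series for 20 h at 37 °C, lysed in RIPA with protease inhibitor cocktail, cleared by centrifugation, protein quantified by Bradford, resolved by SDS-PAGE, transferred to PVDF and immunoblotted.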
# MDA-MB-231 [14] = test: Antiproliferative activity against human MDA-MB-231 cells assessed as inhibition of colony formation at >0.01 uM after 12 days by crystal violet staining-based assay; assay type: functional, cell-based
# Procedure, shortened: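 MDA-MB-231 cells plated at 5000 per well and treated the next day with vehicle or compound, medium refreshed every 4 days; after 12 days, colonies fixed in methanol, crystal violet stained and photographed.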
# MDA-MB-231 [15] = test: Antitumor activity against human MDA-MB-231 cells xenografted in SCID mouse assessed as tumor growth inhibition at 40 mg/kg/day administered for 18 days measured every 3 days during compound dosing; assay type: functional, organism-based
# MDA-MB-231 [16] = test: Induction of apoptosis in human MDA-MB-231 cells assessed as early apoptotic cells at 0.3 uM after 24 hrs by annexin V-FITC/propidium iodide staining-based flow cytometric analysis (reference value: 1.58%); assay type: functional
# MDA-MB-231 [17] = test: Induction of apoptosis in human MDA-MB-231 cells assessed as late apoptotic cells at 0.3 uM after 24 hrs by annexin V-FITC/propidium iodide staining-based flow cytometric analysis (reference value: 2.67%); assay type: functional
# MDA-MB-231 [18] = test: Induction of apoptosis in human MDA-MB-231 cells assessed as viable cells at 0.3 uM after 24 hrs by annexin V-FITC/propidium iodide staining-based flow cytometric analysis (reference value: 95.5%); assay type: functional; settings: MDA-MB-231, 24 h, read-out: Activity
# Proto-oncogene tyrosine-protein kinase Src, sequence (P12931 2-536 limits assumed): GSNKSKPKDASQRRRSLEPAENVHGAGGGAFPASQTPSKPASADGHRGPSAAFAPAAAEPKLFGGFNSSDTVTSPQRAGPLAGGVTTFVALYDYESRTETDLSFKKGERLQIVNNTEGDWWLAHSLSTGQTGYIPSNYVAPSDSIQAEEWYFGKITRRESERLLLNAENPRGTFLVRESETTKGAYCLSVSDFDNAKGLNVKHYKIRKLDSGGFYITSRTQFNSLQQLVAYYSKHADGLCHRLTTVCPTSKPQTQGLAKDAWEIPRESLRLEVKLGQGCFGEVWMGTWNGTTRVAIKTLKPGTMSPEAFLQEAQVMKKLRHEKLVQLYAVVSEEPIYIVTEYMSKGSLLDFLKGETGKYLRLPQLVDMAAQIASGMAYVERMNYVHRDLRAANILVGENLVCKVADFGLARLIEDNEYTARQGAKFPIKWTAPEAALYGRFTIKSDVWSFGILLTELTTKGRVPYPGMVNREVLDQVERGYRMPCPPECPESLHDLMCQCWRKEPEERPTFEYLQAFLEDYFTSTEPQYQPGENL
IC50 [1] [nM],IC50 (HepG2) [nM],IC50 (MDA-MB-231 [2]) [nM],SMILES,further results
2,> 5000,56,CCN1CCN(Cc2ccc(NC(=O)c3ccc(C)c(C#Cc4nn(C(C)C)c5ncnc(N)c45)c3)cc2C(F)(F)F)CC1,
,,,CC(=O)O[C@H]1C(=O)[C@@]2(C)[C@H]([C@H](OC(=O)c3ccccc3)[C@]3(O)C[C@H](OC(=O)[C@H](O)[C@@H](NC(=O)c4ccccc4)c4ccccc4)C(C)=C1C3(C)C)[C@]1(OC(C)=O)CO[C@@H]1C[C@@H]2O,TGI (MDA-MB-231 [3]): Active
,> 5000,51,COCn1nc(C#Cc2cc(C(=O)Nc3ccc(CN4CCN(C)CC4)c(C(F)(F)F)c3)ccc2C)c2c(N)ncnc21,
,> 5000,145,Cc1ccc(C(=O)Nc2ccc(CN3CCN(C)CC3)c(C(F)(F)F)c2)cc1C#Cc1nn(C2CCN(C(=O)OC(C)(C)C)CC2)c2ncnc(N)c12,
21,> 5000,1520,Cc1ccc(C(=O)Nc2ccc(CN3CCOCC3)c(C(F)(F)F)c2)cc1C#Cc1nn(C(C)C)c2ncnc(N)c12,
,> 5000,1740,CCn1nc(C#Cc2cc(C(=O)Nc3ccc(CN4CCN(C)CC4)c(C(F)(F)F)c3)ccc2F)c2c(N)ncnc21,
,> 5000,28,Cc1ccc(C(=O)Nc2ccc(CN3CCN(C)CC3)c(C(F)(F)F)c2)cc1C#Cc1nn(C2CCC2)c2ncnc(N)c12,
2,> 5000,69,Cc1ccc(C(=O)Nc2ccc(CN3CCN(C)CC3)c(C(F)(F)F)c2)cc1C#Cc1nn(C(C)C)c2ncnc(N)c12,Ratio IC50 (MDA-MB-231 [4]): 2.5; Ratio IC50 (MDA-MB-231 [5]): 2.5
,4700,270,Cc1ccc(C(=O)Nc2ccc(CN3CCN(C)CC3)cc2)cc1C#Cc1nn(C(C)C)c2ncnc(N)c12,
1410,> 5000,1220,CCn1nc(C#Cc2cc(C(=O)Nc3ccc(CN4CCN(C)CC4)c(C(F)(F)F)c3)ccc2C(C)C)c2c(N)ncnc21,
,> 5000,156,Cc1ccc(C(=O)Nc2ccc(CN3CCN(C)CC3)c(C(F)(F)F)c2)cc1C#Cc1cnc2cccnn12 [PONATINIB],
2,3540,57,Cc1ccc(C(=O)Nc2ccc(CN3CCN(C)CC3)c(Cl)c2)cc1C#Cc1nn(C(C)C)c2ncnc(N)c12,
,> 5000,178,Cc1nc(Nc2ncc(C(=O)Nc3c(C)cccc3Cl)s2)cc(N2CCN(CCO)CC2)n1.O [DASATINIB],Activity (MDA-MB-231 [6]): 6.31%; Activity (MDA-MB-231 [7]): 9.84%; viability at 0.3 µM (MDA-MB-231 [8]): 82.9%; Activity (MDA-MB-231 [9]): Active; Activity (MDA-MB-231 [10]): Active; Activity (MDA-MB-231 [11]): Active; inhibition (MDA-MB-231 [12]): inactive; Activity (MDA-MB-231 [13]): inactive; inhibition (MDA-MB-231 [14]): Active; TGI (MDA-MB-231 [15]): Active; Activity (MDA-MB-231 [16]): 2.64%; Activity (MDA-MB-231 [17]): 4.73%; viability at 0.3 µM (MDA-MB-231 [18]): 90.4%
,> 5000,> 5000,CCn1nc(C#Cc2cc(C(=O)Nc3ccc(CN4CCN(C)CC4)c(C(F)(F)F)c3)ccc2O)c2c(N)ncnc21,
,> 5000,103,Cc1ccc(C(=O)Nc2cccc(C(F)(F)F)c2)cc1C#Cc1nn(C(C)C)c2ncnc(N)c12,
,> 5000,52,CCn1nc(C#Cc2cc(C(=O)Nc3ccc(CN4CCN(C)CC4)c(C(F)(F)F)c3)ccc2Cl)c2c(N)ncnc21,
,> 5000,14,C=CC(=O)N1CCC(n2nc(C#Cc3cc(C(=O)Nc4ccc(CN5CCN(C)CC5)c(C(F)(F)F)c4)ccc3C)c3c(N)ncnc32)CC1,
,> 5000,418,CCc1ccc(C(=O)Nc2ccc(CN3CCN(C)CC3)c(C(F)(F)F)c2)cc1C#Cc1nn(CC)c2ncnc(N)c12,
,> 5000,24,CCn1nc(C#Cc2cccc(C(=O)Nc3ccc(CN4CCN(C)CC4)c(C(F)(F)F)c3)c2)c2c(N)ncnc21,
1,1830,40,Cc1ccc(C(=O)Nc2ccc(CN3CCN(C)CC3)c(Br)c2)cc1C#Cc1nn(C(C)C)c2ncnc(N)c12,
,> 5000,65,Cc1ccc(C(=O)Nc2ccc(CN3CCN(C)CC3)c(C(F)(F)F)c2)cc1C#Cc1nn(C2CCCC2)c2ncnc(N)c12,
,4640,321,CCn1nc(C#Cc2cc(C(=O)Nc3ccc(CN4CCN(C)CC4)c(C(F)(F)F)c3)ccc2OC)c2c(N)ncnc21,
4,1770,50,Cc1ccc(C(=O)Nc2ccc(CN3CCN(CCO)CC3)c(C(F)(F)F)c2)cc1C#Cc1nn(C(C)C)c2ncnc(N)c12,
,> 5000,20,Cc1ccc(C(=O)Nc2ccc(CN3CCN(C)CC3)c(C(F)(F)F)c2)cc1C#Cc1nn(C)c2ncnc(N)c12,

SMILES,IC50 [1] [nM],IC50 (HepG2) [nM],IC50 (MDA-MB-231 [2]) [nM],further results
Cc1ccc(C(=O)Nc2ccc(CN3CCN(C)CC3)c(C(F)(F)F)c2)cc1C#Cc1nn(C2CCNCC2)c2ncnc(N)c12,12,> 5000,,
